Laboratory results published in ChEMBL document CHEMBL1159032, “Renal excretion of stevioside in rats” (J Nat Prod, 1992).

Legend:
Rattus norvegicus [1] = experiment: Effect on renal excretion in Wistar rat assessed as glomerular filtration rate at 4 mg/kg/hr, iv (RVb=1.39 %); assay type: functional, Kidney; conditions: in the assay text read “16 mg/kg/hr” for “4 mg/kg/hr”
Procedure, shortened: (§1)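 Anaesthetized (pentobarbital 30 mg/kg ip) male Wistar rats (~345 g), 10 per group, were studied over a 30-min control period then a 30-min stevioside priming-plus-iv infusion period. Ringer's containing 2% PAH and 10% inulin was infused at 0.03 ml/min. Urine flow from timed bladder collection was expressed as percent of GFR, with GFR taken as inulin clearance (anthrone assay).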

[2] = Clearance in Wistar rat at 8 mg/kg/hr, iv; assay type: ADME, organism-based; set-up: route intravenous; conditions: in vivo
Procedure, shortened: (§2)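 Male Wistar rats (~345 g, fed, water ad lib) under ip sodium pentobarbital (30 mg/kg) on a heated table, tracheostomized. Stevioside (3% in isotonic Ringer's) was given as a priming dose plus sustained iv infusion via jugular vein. There were two 30-min periods, control then stevioside, with 10 rats per dose group. Carotid blood and timed bladder urine were collected.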

[3] = Clearance in Wistar rat at 16 mg/kg/hr, iv; assay type: ADME, organism-based; set-up: route intravenous; conditions: in vivo; procedure, shortened: as §2
Rattus norvegicus [4] = experiment: Effect on renal excretion in Wistar rat assessed as p-aminohippuric acid clearance at 16 mg/kg/hr, iv administered 30 mins after p-aminohippuric acid infusion (RVb=16.70 ml/min/kg); assay type: functional, Kidney
Procedure, shortened: (§3)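 Pentobarbital-anaesthetized (30 mg/kg ip) male Wistar rats (~345 g), 10 per dose group, received a priming dose then a sustained jugular infusion of Ringer's with 2% PAH and 10% inulin at 0.03 ml/min. Clearance was measured over a 30-min control period, then a 30-min iv stevioside priming-plus-infusion period. PAH in carotid plasma and timed bladder urine was measured colorimetrically.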

Rattus norvegicus [5] = experiment: Effect on renal excretion in Wistar rat assessed as glucose clearance at 12 mg/kg/hr, iv (RVb=0 ml/min/kg); assay type: functional, Kidney; procedure, shortened: as §2
Rattus norvegicus [6] = experiment: Effect on renal excretion in Wistar rat assessed as inulin clearance at 8 mg/kg/hr, iv administered 30 mins after inulin infusion (RVb=6.33 ml/min/kg); assay type: functional, Kidney
[7] = Clearance in Wistar rat at 4 mg/kg/hr, iv; assay type: ADME, organism-based; set-up: route intravenous; conditions: in vivo; procedure, shortened: as §2
Rattus norvegicus [8] = experiment: Effect on renal excretion in Wistar rat assessed as glomerular filtration rate at 8 mg/kg/hr, iv (RVb=1.47 %); assay type: functional, Kidney; procedure, shortened: as §1
Rattus norvegicus [9] = experiment: Effect on renal excretion in Wistar rat assessed as glucose clearance at 16 mg/kg/hr, iv (RVb=0 ml/min/kg); assay type: functional, Kidney; procedure, shortened: as §2
Rattus norvegicus [10] = experiment: Effect on renal excretion in Wistar rat assessed as p-aminohippuric acid clearance at 4 mg/kg/hr, iv administered 30 mins after p-aminohippuric acid infusion (RVb=12.88 ml/min/kg); assay type: functional, Kidney; procedure, shortened: as §3
Rattus norvegicus [11] = experiment: Effect on renal excretion in Wistar rat assessed as fractional sodium excretion at 8 mg/kg/hr, iv (RVb=0.58 %); assay type: functional, Kidney
Rattus norvegicus [12] = experiment: Effect on renal excretion in Wistar rat assessed as glomerular filtration rate at 4 mg/kg/hr, iv (RVb=1.41 %); assay type: functional, Kidney; procedure, shortened: as §1
Rattus norvegicus [13] = experiment: Effect on renal excretion in Wistar rat assessed as fractional sodium excretion at 12 mg/kg/hr, iv (RVb=0.70 %); assay type: functional, Kidney
Rattus norvegicus [14] = experiment: Effect on renal excretion in Wistar rat assessed as p-aminohippuric acid clearance at 12 mg/kg/hr, iv administered 30 mins after p-aminohippuric acid infusion (RVb=15.38 ml/min/kg); assay type: functional, Kidney; procedure, shortened: as §3
Rattus norvegicus [15] = experiment: Effect on renal excretion in Wistar rat assessed as inulin clearance at 4 mg/kg/hr, iv administered 30 mins after inulin infusion (RVb=6.66 ml/min/kg); assay type: functional, Kidney
Rattus norvegicus [16] = experiment: Effect on renal excretion in Wistar rat assessed as glucose clearance at 4 mg/kg/hr, iv (RVb=0 ml/min/kg); assay type: functional, Kidney; procedure, shortened: as §2
Rattus norvegicus [17] = experiment: Effect on renal excretion in Wistar rat assessed as fractional sodium excretion at 16 mg/kg/hr, iv (RVb=0.60 %); assay type: functional, Kidney
Rattus norvegicus [18] = experiment: Effect on renal excretion in Wistar rat assessed as fractional sodium excretion at 4 mg/kg/hr, iv (RVb=0.61 %); assay type: functional, Kidney
Rattus norvegicus [19] = experiment: Effect on renal excretion in Wistar rat assessed as p-aminohippuric acid clearance at 8 mg/kg/hr, iv administered 30 mins after p-aminohippuric acid infusion (RVb=15.60 ml/min/kg); assay type: functional, Kidney; procedure, shortened: as §3
Rattus norvegicus [20] = experiment: Effect on renal excretion in Wistar rat assessed as glomerular filtration rate at 12 mg/kg/hr, iv (RVb=1.87 %); assay type: functional, Kidney; procedure, shortened: as §1
Rattus norvegicus [21] = experiment: Effect on renal excretion in Wistar rat assessed as inulin clearance at 16 mg/kg/hr, iv administered 30 mins after inulin infusion (RVb=6.29 ml/min/kg); assay type: functional, Kidney
Rattus norvegicus [22] = experiment: Effect on renal excretion in Wistar rat assessed as glucose clearance at 8 mg/kg/hr, iv (RVb=0 ml/min/kg); assay type: functional, Kidney; procedure, shortened: as §2
Rattus norvegicus [23] = experiment: Effect on renal excretion in Wistar rat assessed as inulin clearance at 12 mg/kg/hr, iv administered 30 mins after inulin infusion (RVb=5.69 ml/min/kg); assay type: functional, Kidney
[24] = Clearance in Wistar rat at 12 mg/kg/hr, iv; assay type: ADME, organism-based; set-up: route intravenous; conditions: in vivo; procedure, shortened: as §2

- clearance [2]: 9.63 mL/min/kg
- clearance [3]: 12.5 mL/min/kg
- clearance [7]: 7.21 mL/min/kg
- clearance [24]: 10.2 mL/min/kg
SMILES: C=C1C[C@@]23CC[C@H]4[C@@](C)(CCC[C@@]4(C)C(=O)O[C@@H]4O[C@H](CO)[C@@H](O)[C@H](O)[C@H]4O)[C@@H]2CC[C@]1(O[C@@H]1O[C@H](CO)[C@@H](O)[C@H](O)[C@H]1O[C@@H]1O[C@H](CO)[C@@H](O)[C@H](O)[C@H]1O)C3 [STEVIOSIDE]
- Activity (Rattus norvegicus [1]): 2.36%
- Activity (Rattus norvegicus [4]): 33.4 mL/min/kg
- Activity (Rattus norvegicus [5]): 1.84 mL/min/kg
- Activity (Rattus norvegicus [6]): 6.51 mL/min/kg
- Activity (Rattus norvegicus [8]): 2.19%
- Activity (Rattus norvegicus [9]): 2.38 mL/min/kg
- Activity (Rattus norvegicus [10]): 12.7 mL/min/kg
- Activity (Rattus norvegicus [11]): 1.12%
- Activity (Rattus norvegicus [12]): 1.56%
- Activity (Rattus norvegicus [13]): 1.53%
- Activity (Rattus norvegicus [14]): 28.3 mL/min/kg
- Activity (Rattus norvegicus [15]): 6.02 mL/min/kg
- Activity (Rattus norvegicus [16]): 0 mL/min/kg
- Activity (Rattus norvegicus [17]): 1.55%
- Activity (Rattus norvegicus [18]): 0.79%
- Activity (Rattus norvegicus [19]): 19.2 mL/min/kg
- Activity (Rattus norvegicus [20]): 2.67%
- Activity (Rattus norvegicus [21]): 6.3 mL/min/kg
- Activity (Rattus norvegicus [22]): 1.33 mL/min/kg
- Activity (Rattus norvegicus [23]): 5.92 mL/min/kg
